# Assay results collected from several papers.
# Each line is one published result; the experiments were not run side by side.
# Target: Transient receptor potential cation channel subfamily M member 6 (TRPM6, Homo sapiens, UniProt Q9BX84)
SMILES,observed,technique,concentration,remaining binding [%]
CS(=O)(=O)N1CCCC(NC(=O)[C@H](CCC2CCCCC2)NC(=O)c2ccc(CNC(=O)c3cnc4ccccn34)cc2)C1 (some centres unmarked),cell-free assay,competition with immobilised ligand,0.1 µM,100
CC1CCCN1c1nccc(-c2cnn3ncccc23)n1 (centres unmarked),binding,,1 µM,100
COc1ccc2c(c1)O[C@@H](c1ccc(OC)c(OC)c1)C[C@H]2NC(=O)C1(c2ccc3c(c2)OC(F)(F)O3)CC1,cell-free assay,competition with immobilised ligand,1 µM,82
F[C@@H]1CCN(c2nccc(-c3cnn4ncccc34)n2)C1,binding,,1 µM,100
Cc1cnc(Nc2ccc(C(=O)N3CCC(N4CCCC4)CC3)cc2)nc1-c1cc2ccccc2s1,binding,competition with immobilised ligand,1 µM,100
CN(C)c1ncc(F)c(-c2cnn3ncccc23)n1,binding,,1 µM,100
O=C(NCCCN1CCOCC1)c1ccc(Nc2ncc(Cl)c(-c3ccc(Cl)s3)n2)cc1,binding,competition with immobilised ligand,1 µM,100
N#CC1(c2ccccn2)CCN(Cc2cc(C(=O)N3CCCC3)c(=O)n3ccccc23)CC1,cell-free assay,competition with immobilised ligand,1 µM,80
C[C@@H]1CCN(c2nccc(-c3cnn4ncccc34)n2)C1,binding,,1 µM,91
O=C(c1ccc(Nc2nccc(-c3cc4ccccc4s3)n2)cc1)N1CCC(N2CCCC2)CC1,binding,competition with immobilised ligand,1 µM,100
CNC(=O)[C@@H]1CC[C@@H](n2c(-c3ccc4cnccc4c3)nc3ccc(C(=O)NCc4cccc(C(N)=O)c4)cc32)C1,binding,competition with immobilised ligand,1 µM,83
N[C@@H]1CCN(c2nccc(-c3cnn4ncccc34)n2)C1,binding,,1 µM,100
O=C(NS(=O)(=O)c1ccc(NCC2CCOCC2)c([N+](=O)[O-])c1)c1ccc(N2CCN(Cc3ccc(C(F)(F)F)cc3-c3ccc(Cl)cc3)CC2)cc1Oc1cnc2[nH]ccc2c1,cell-free assay,competition with immobilised ligand,1 µM,89
Nc1ncc2c(n1)-c1c([nH]c3ccc(C#CC4CC4)cc13)CCCC2,binding,competition with immobilised ligand,1 µM,75
Cc1nc(C2CCN(C(=O)c3ccc(OC(F)(F)F)cc3N)CC2)c2ncc(N3CCN(C)CC3)cc2n1,cell-free assay,competition with immobilised ligand,1 µM,100
O=C(NCC1CCOCC1)c1n[nH]cc1NC(=O)c1c(F)cccc1F,binding,competition with immobilised ligand,1 µM,85
CNCc1ccccc1-c1csc([C@@H](C)Nc2nc(C)nc3cc(OC)c(OC)cc23)c1,cell-free assay,competition with immobilised ligand,1 µM,91
COc1cnc(Nc2cccc(S(N)(=O)=O)c2)nc1N1CCN(c2ccccc2)CC1,binding,competition with immobilised ligand,1 µM,90
COc1ccnn2ncc(-c3ccnc(N(C)C)n3)c12,binding,,1 µM,82
COc1ncc2cc3ccccc3nc2c1C#N,cell-free assay,competition with immobilised ligand,5 µM,92
